Assay results as given in ChEMBL document CHEMBL1157060, “Antiviral and anti-inflammatory metabolites from the soft coral Sinularia capillosa” (J Nat Prod, 2010).
The source made the active and inactive calls. The calls are words filed in the database; no cut-off is given here.

Columns and labels:
Klebsiella aerogenes = assay: Antibacterial activity against Enterobacter aerogenes ATCC 13048 at 100 ug/ml after 24 hrs; format: functional, organism-based
P388 = assay: Cytotoxicity against mouse P388 cells after 2 days by MTT assay; format: functional; conditions: for EC50: P388, 48 h, read-out: ED50 (the source's name)
In short: (§1)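 The value reported is the ED50 against each tumour cell line. Mithramycin was run as positive control.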

A549 = assay: Cytotoxicity against human A549 cells after 2 days by MTT assay; format: functional; in short: as §1
HT-29 = assay: Cytotoxicity against human HT-29 cells after 2 days by MTT assay; format: functional; in short: as §1
Human betaherpesvirus 5 = assay: Antiviral activity against HCMV assessed as protection from virus-induced cytopathogenicity after 7 days by coulter counter; format: functional, organism-based; conditions: Human betaherpesvirus 5, 168 h
Salmonella enterica = assay: Antibacterial activity against Salmonella enteritidis ATCC 13076 at 100 ug/ml after 24 hrs; format: functional, organism-based; conditions: Salmonella enterica subsp. enterica serovar Enteritidis
Serratia marcescens = assay: Antibacterial activity against Serratia marcescens ATCC 25419 at 100 ug/ml after 24 hrs; format: functional, organism-based
Shigella sonnei = assay: Antibacterial activity against Shigella sonnei ATCC 11060 at 100 ug/ml after 24 hrs; format: functional, organism-based
Yersinia enterocolitica = assay: Antibacterial activity against Yersinia enterocolitica ATCC 23715 at 100 ug/ml after 24 hrs; format: functional, organism-based
RAW264.7 [1] = assay: Antiinflammatory activity in mouse RAW264.7 cells assessed as inhibition of LPS-stimulated COX2 expression at 10 uM after 16 hrs by Western blot analysis relative to control; format: functional
In short: (§2)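 LPS-stimulated RAW 264.7 macrophages were treated with each compound at 10 µM. iNOS and COX-2 protein levels were measured by immunoblot, with β-actin also probed. Band intensity was expressed relative to the LPS-alone group, set at 100%. Data are mean ± SEM (n = 5), and significance versus LPS alone was set at P < 0.05. CAPE at 10 µM served as positive control.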

RAW264.7 [2] = assay: Antiinflammatory activity in mouse RAW264.7 cells assessed as inhibition of LPS-stimulated iNOS expression at 10 uM after 16 hrs by Western blot analysis relative to control; format: functional; in short: as §2

SMILES | Activity (Klebsiella aerogenes) | Activity (P388) | Activity (A549) | Activity (HT-29) | IC50 (Human betaherpesvirus 5) [µM] | Activity (Salmonella enterica) | Activity (Serratia marcescens) | Activity (Shigella sonnei) | Activity (Yersinia enterocolitica) | inhibition (RAW264.7 [1]) | inhibition (RAW264.7 [2]) | EC50 (P388) [µM] | EC50 (A549; A549, 48 h, read-out: ED50 (the source's name)) [µM] | EC50 (HT-29; HT-29, 48 h, read-out: ED50 (the source's name)) [µM]
C/C(=C\Cc1cc(O)c(C)cc1O)CC/C=C(\C)Cc1cc(C)co1 | inactive | inactive | inactive | inactive | 15 | inactive | inactive | inactive | inactive | inactive |  |  |  | 
CC1(C)CC(O)C[C@@]2(C)OC(=O)C=C12 (stereo partly specified) | inactive | inactive | inactive | inactive |  | inactive | inactive | inactive | inactive | inactive | inactive |  |  | 
CO[C@H](C(=O)[C@@H](O)[C@@H](C)O)[C@@H]1Cc2cc3cc(O[C@H]4C[C@@H](O[C@@H]5C[C@@H](O)[C@H](O)[C@@H](C)O5)[C@H](O)[C@@H](C)O4)c(C)c(O)c3c(O)c2C(=O)[C@H]1O[C@H]1C[C@@H](O[C@@H]2C[C@@H](O)[C@@H](O[C@@H]3C[C@](C)(O)[C@H](O)[C@@H](C)O3)[C@@H](C)O2)[C@H](O)[C@@H](C)O1 [PLICAMYCIN] |  |  |  |  |  |  |  |  |  |  |  | 0.06 | 0.07 | 0.07
C=C/C(C)=C/CCC(C)Cc1cc(C(=O)O)co1 (stereo unspecified) | inactive | inactive | inactive | inactive |  | inactive | inactive | inactive | inactive | inactive | inactive |  |  | 
C/C(=C\CC[C@]1(C)C=Cc2cc(O)c(C)cc2O1)Cc1cc(C)co1 [CAPILLOBENZOPYRANOL] | inactive |  | inactive | inactive |  | inactive | inactive | inactive | inactive | inactive |  | 12.7 |  | 
CC1=CC(=O)C(C/C=C(\C)CC/C=C(\C)Cc2cc(C)co2)=CC1=O | inactive | inactive | inactive | inactive | 5.9 | inactive | inactive | inactive | inactive |  |  |  |  | 
C=CC(=C)C(CCC(C)Cc1cc(C(=O)OC)co1)OC(C)=O (stereo unspecified) | inactive | inactive | inactive | inactive |  | inactive | inactive | inactive | inactive | inactive | inactive |  |  | 
C=C1CC[C@H](C)/C(C)=C\[C@H]2[C@H]1CC[C@]2(C)O | inactive | inactive | inactive | inactive |  | inactive | inactive | inactive | inactive | inactive | inactive |  |  | 
CO[C@](C)(CC/C=C(\C)Cc1cc(C)co1)[C@@H]1Cc2cc(O)c(C)cc2O1 [CAPILLOBENZOFURANOL] | inactive | inactive | inactive | inactive | 13.5 | inactive | inactive | inactive | inactive | inactive | inactive |  |  | 
CC1=CC(=O)C(C/C=C(\C)CC/C=C(\C)CC/C=C(\C)CC[C@H](O)C(C)(C)O)=CC1=O [CAPILLOQUINONE] | inactive |  | inactive | inactive |  | inactive | inactive | inactive | inactive | inactive |  | 9.8 |  | 
